From ChEMBL document CHEMBL3853295, “Design and synthesis of novel pyrazolo[1,5-a]pyrimidine derivatives bearing nitrogen mustard moiety and evaluation of their antitumor activity in vitro and in vivo” (Eur J Med Chem, 2016) come the findings set out here.

A word on the IC50: it is the concentration needed to halve the response being measured.

Series [1] concerns HepG2. The series can be described thus: Induction of apoptosis in human HepG2 cells assessed as viable cells at 6 uM after 24 hrs by Annexin V-FITC/propidium iodide staining based flow cytometric analysis analysis (reference value: 90.7 %). The following applies: HepG2, 24 h, read-out: Activity. In kind it is functional.
Series [2] concerns HepG2. The series can be described thus: Induction of apoptosis in human HepG2 cells assessed as necrotic cells at 6 uM after 24 hrs by Annexin V-FITC/propidium iodide staining based flow cytometric analysis analysis (reference value: 1.74 %). In kind it is functional. A general note: Flow cytometry measures light scatter and fluorescence of single cells or particles in a stream.

For series [3], the system named is HepG2. The series can be described thus: Induction of apoptosis in human HepG2 cells assessed as necrotic cells at 4 uM after 24 hrs by Annexin V-FITC/propidium iodide staining based flow cytometric analysis analysis (reference value: 1.74 %). In kind it is functional.
The nature of series [4]: Antitumor activity against human HepG2 cells xenografted in nude mouse assessed as tumor growth inhibition at 20 mg/kg, ip administered every day for 15 times measured from day 12 to 26. In kind it is functional. Set-up: scale not given: the % may be the effect or the level left. Put shortly: (§1)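 Female nude mice given 5 × 10^6 HepG-2 cells subcutaneously in the left flank. Randomized, n = 5 per group. Daily i.p. injection for 15 times, with saline as vehicle control. Tumor length and width recorded every other day; volume taken as 1/2·length·width² once tumors reached 130–160 mm3. Result is tumor growth inhibition versus the saline group.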
(In general: Xenograft models place foreign cells or tissue in a host animal.)

In series [5] the test system is HepG2. The series can be described thus: Induction of apoptosis in human HepG2 cells assessed as early apoptotic cells at 2 uM after 24 hrs by Annexin V-FITC/propidium iodide staining based flow cytometric analysis analysis (reference value: 1.60 %). In kind it is functional.
Series [6] in a line: Cytotoxicity against human GES-1 cells assessed as reduction in cell viability after 72 hrs by MTT assay. Format: toxicity, cell-based, GES1. Put shortly:
(§2)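 Cells cultured in DMEM or RPMI 1640 with 10% FBS. Seeded at about 2 × 10^3 per well and grown 24 h at 37 °C, 5% CO2. Compounds added at final 0.1–1000 uM for 72 h, 5 wells per concentration. MTT added for 4 h at 37 °C, then lysis overnight. Absorbance read at 570 nm against a 650 nm reference; IC50 calculated.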
A general note: Formazan colour is commonly taken as a measure of viable cells.

Series [7] in a line: Cytotoxicity against human A549 cells after 72 hrs by MTT assay. In kind it is functional, cell-based. Particulars: A549, 72 h. Put shortly:
as §2

Series [8] deals with HepG2. As to the kind of experiment: Induction of apoptosis in human HepG2 cells assessed as viable cells at 2 uM after 24 hrs by Annexin V-FITC/propidium iodide staining based flow cytometric analysis analysis (reference value: 90.7 %). In kind it is functional. The following applies: HepG2, 24 h, read-out: Activity.
The test system of series [9] is HepG2. As to the kind of experiment: Induction of apoptosis in human HepG2 cells assessed as viable cells at 4 uM after 24 hrs by Annexin V-FITC/propidium iodide staining based flow cytometric analysis analysis (reference value: 90.7 %). In kind it is functional. Particulars: HepG2, 24 h, read-out: Activity.
Series [10] concerns HepG2. The series can be described thus: Induction of apoptosis in human HepG2 cells assessed as late apoptotic cells at 4 uM after 24 hrs by Annexin V-FITC/propidium iodide staining based flow cytometric analysis analysis (reference value: 5.93 %). Format: functional.
Series [11] can be described thus: Cell cycle arrest in human HepG2 cells assessed as accumulation at G1 phase at 1 to 3 uM after 24 hrs by propidium iodide staining-based flow cytometric analysis. In kind it is functional. A digest of the protocol:
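HepG2 cells exposed 24 h, then trypsinized, washed in ice-cold PBS and fixed in ice-cold 70% ethanol for at least 24 h. Resuspended in 0.4 mL PBS with RNase A (1 mg/ml stock) and PI (500 ug/ml stock) for 30 min at 4 °C in the dark. Cycle distribution (G1, S, G2/M percentages) read by flow cytometry.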

For series [12], the system named is Mus musculus. As to the kind of experiment: Toxicity in nude mouse xenografted with human HepG2 cells assessed as body weight change at 10 and 20 mg/kg, ip administered every day for 15 days and measured treatment cessation. In kind it is organism-based. Particulars: in vivo, 360 h. Put shortly: (§3)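 Same subcutaneous HepG-2 xenograft in female nude mice (5 × 10^6 cells, left flank). n = 5 per group, daily i.p. dosing for 15 times, saline control. Body weight of each mouse recorded every other day during therapy and followed after treatment stopped. Treated versus untreated compared by p value over days 12–26.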

The nature of series [13]: Antitumor activity against human HepG2 cells xenografted in nude mouse assessed as tumor growth inhibition at 10 mg/kg, ip administered every day for 15 times measured from day 12 to 26. In kind it is functional. On the set-up: scale not given: the % may be the effect or the level left. A digest of the protocol: as §1
Series [14] can be described thus: Cytotoxicity against human HepG2 cells after 72 hrs by MTT assay. Particulars: HepG2, 72 h. Format: functional, cell-based. Put shortly:
as §2

Series [15] has as its system Mus musculus. The series can be described thus: Toxicity in nude mouse xenografted with human HepG2 cells assessed as body weight change at 10 mg/kg, ip administered every day for 15 times measured from day 12 to 26. In kind it is organism-based. The following applies: in vivo. A digest of the protocol: as §3
Series [16] concerns HepG2. The series can be described thus: Induction of apoptosis in human HepG2 cells assessed as late apoptotic cells at 2 uM after 24 hrs by Annexin V-FITC/propidium iodide staining based flow cytometric analysis analysis (reference value: 5.93 %). Format: functional.
For series [17], the system named is HepG2. The series can be described thus: Induction of apoptosis in human HepG2 cells assessed as early apoptotic cells at 6 uM after 24 hrs by Annexin V-FITC/propidium iodide staining based flow cytometric analysis analysis (reference value: 1.60 %). In kind it is functional.
The test system of series [18] is HepG2. The series can be described thus: Induction of apoptosis in human HepG2 cells assessed as early apoptotic cells at 4 uM after 24 hrs by Annexin V-FITC/propidium iodide staining based flow cytometric analysis analysis (reference value: 1.60 %). In kind it is functional.
Series [19] can be described thus: Cytotoxicity against human SH-SY5Y cells after 72 hrs by MTT assay. In kind it is functional, cell-based. A digest of the protocol:
as §2

For series [20], the system named is Mus musculus. As to the kind of experiment: Toxicity in nude mouse xenografted with human HepG2 cells assessed as body weight change at 20 mg/kg, ip administered every day for 15 times measured from day 12 to 26. Format: organism-based. The following applies: in vivo. A digest of the protocol:
as §3

The subject of series [21] is HepG2. The series can be described thus: Induction of apoptosis in human HepG2 cells assessed as necrotic cells at 2 uM after 24 hrs by Annexin V-FITC/propidium iodide staining based flow cytometric analysis analysis (reference value: 1.74 %). In kind it is functional.
A short description of series [22]: Cytotoxicity against human DU145 cells after 72 hrs by MTT assay. In kind it is functional, cell-based. Particulars: DU-145, 72 h. Put shortly: as §2
Series [23] concerns HepG2. The series can be described thus: Induction of apoptosis in human HepG2 cells assessed as late apoptotic cells at 6 uM after 24 hrs by Annexin V-FITC/propidium iodide staining based flow cytometric analysis analysis (reference value: 5.93 %). Format: functional.
The nature of series [24]: Cytotoxicity against human MCF7 cells after 72 hrs by MTT assay. Format: functional, cell-based. The following applies: MCF7, 72 h. A digest of the protocol: as §2

The source made the active and inactive calls. The rule behind the calls is not given here.

Turning to `N#Cc1cnn2c(Nc3ccc(N(CCCl)CCCl)cc3)cc(CN3CCC(N4CCCCC4)CC3)nc12`, in the series on HepG2 [1], the viability at 6 µM worked out at 57.3%. Moreover, the Activity with HepG2 [2] is recorded as 7.69%; with HepG2 [3] it was 5.08%; in [4], 58.26%; with HepG2 [5], 2.87%; in the series with HepG2 [10] it was 18%; in the series with Mus musculus [12], “Non-Toxic”. For the same compound, the Activity in [13] turned out to be 43.88%; with Mus musculus [15] it was 7.15%; in the series on HepG2 [16], 11.9%; in the series on HepG2 [17], 5.56%; with HepG2 [18], 3.78%; in the series on Mus musculus [20] it was 9.21%. Besides, the Activity in the series on HepG2 [21] was 3.39%; with HepG2 [23], 29.5%. Moreover, the IC50 at 72 h in [6] turned out to be 9.54 µM. In addition, the half-inhibitory concentration (IC50) in series [7] was 6.13 µM; in series [14], 0.21 µM; in [19] it was 6.02 µM; in series [22], 6.82 µM; in series [24], 8.31 µM. For the same compound, the viability at 2 µM with HepG2 [8] is 81.8%. In the series with HepG2 [9], the viability at 4 µM was determined as 73.2%. In series [11], the outcome was Active.

With `CNC(=O)c1cc(Oc2ccc(NC(=O)Nc3ccc(Cl)c(C(F)(F)F)c3)cc2)ccn1` [SORAFENIB], the Activity in series [4] is recorded as 54.93%; in series [13] it was 47.9%. For the same compound, in [6], the IC50 at 72 h turned out to be 10.7 µM. The half-maximal inhibitory concentration (IC50) in [7] was determined as 19.5 µM; in series [19], 27.7 µM.

As to `CN(C)Cc1cc(Nc2ccc(N(CCCl)CCCl)cc2)n2ncc(C#N)c2n1`, the IC50 at 72 h in series [6] worked out at 11 µM. Besides, the IC50 in series [7] stood at 6.22 µM; in series [14], 3.16 µM; in series [19], 8.68 µM; in [22] it was 18.9 µM; in series [24] it was 6.53 µM.

As for `CC1CCN(Cc2cc(Nc3ccc(N(CCCl)CCCl)cc3)n3ncc(C#N)c3n2)CC1`, the half-inhibitory concentration (IC50) at 72 h in series [6] amounted to 17.5 µM. In addition, the IC50 in [7] came out at 18.3 µM; in [14], 23.6 µM; in [19], 19.2 µM; in series [22] it was 43.4 µM; in series [24], 82.9 µM.

Regarding `CN1CCN(Cc2cc(Nc3ccc(N(CCCl)CCCl)cc3)n3ncc(C#N)c3n2)CC1`, in series [6], the IC50 at 72 h was determined as 8.29 µM. Further, the IC50 in [7] was 8.9 µM; in [14] it was 2.92 µM; in series [19], 7.42 µM; in series [22], 23.6 µM; in series [24] it was 12.2 µM.

For `N#Cc1cnn2c(Nc3ccc(N(CCCl)CCCl)cc3)cc(CN3CCCC3)nc12`, in [6], the IC50 at 72 h amounted to 13.7 µM. In addition, the IC50 in series [7] is 9.84 µM; in series [14], 5.54 µM; in [19] it was 9.17 µM; in series [22], 27.2 µM; in series [24], 12.4 µM.

On to `CN(C)C1CCN(Cc2cc(Nc3ccc(N(CCCl)CCCl)cc3)n3ncc(C#N)c3n2)CC1`, for which the IC50 at 72 h in series [6] turned out to be 11.1 µM. In addition, the IC50 in series [7] turned out to be 5.12 µM; in series [14] it was 4.01 µM; in series [19], 7.86 µM; in [22] it was 7.67 µM; in series [24], 12.4 µM.

For the compound `O=P1(N(CCCl)CCCl)NCCCO1` (centres undefined) [CYCLOPHOSPHAMIDE ANHYDROUS], the Activity worked out at 51.48% in series [4], 42.11% in series [13], 7.04% in the series with Mus musculus [15] and 10.63% with Mus musculus [20].

For `CCN1CCN(Cc2cc(Nc3ccc(N(CCCl)CCCl)cc3)n3ncc(C#N)c3n2)CC1`, in series [6], the IC50 at 72 h amounted to 13.5 µM. Besides, the IC50 in [7] came out at 14.8 µM; in series [14], 10.7 µM; in [19] it was 8.4 µM; in series [22], 21.7 µM; in [24], 13.8 µM.
